From ChEMBL document CHEMBL2163259, “ADME-guided design and synthesis of aryloxanyl pyrazolone derivatives to block mutant superoxide dismutase 1 (SOD1) cytotoxicity and protein aggregation: potential application for the treatment of amyotrophic lateral sclerosis” (J Med Chem, 2012) come the findings set out here.

Series [1] has as its system Superoxide dismutase [Cu-Zn] (Homo sapiens), P00441 [G94A]. The series can be described thus: Inhibition of SOD1 G93A mutant aggregation-induced cytotoxicity in rat PC12 cells assessed as cell viability incubated for 24 hrs and measured 72 hrs post compound dose by cytotoxicity protection assay. It is filed as cell-based. As to conditions: PC-12. The method in brief:
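PC12 cells expressing G93A SOD1-YFP fusion seeded 15000 cells/well, grown 24 h before dosing. 12-point dose response, top 32 μM, twofold dilutions. After 24 h, MG132 added (100 nM final). Viability measured 48 h later with Calcein-AM (1 μM final, 20 min, room temperature) fluorescence. EC50 derived from dose-response.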

Series [2] concerns Cerebral cortex neuron. The series can be described thus: Cytoprotection in rat Primary cortical neurons incubated for 24 hrs and measured 72 hrs post compound dose by cytotoxicity protection assay. The series is classed as functional, cell-based. The method in brief: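 Primary cortical neurons from E18 Sprague-Dawley or Fischer 344 rat brain, dissociated with papain (2 mg/mL, 30 min, 37 °C), plated on poly-D-lysine at 20,000 cells/well, cultured 5 days (~90% neurons). Six-point dose response from 100 μM top, roughly one-third dilutions; 24 h pre-incubation, then MG132 100 nM. Viability read 48 h later by Calcein-AM (1 μM, 20 min, RT) fluorescence. Active = viability ≥5 SD above MG132 controls.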

Series [3] relates to Mus musculus. The series can be described thus: Neuroprotective activity in SOD1 G93A mutant B6SJL mouse ALS model assessed as extension in life span at 22 mg/kg. It is filed as functional.
Series [4] deals with Mus musculus. The series can be described thus: Neuroprotective activity in SOD1 G93A mutant B6SJL mouse ALS model assessed as extension of life span at 16 mg/kg. The series is classed as functional.
A short description of series [5]: Drug metabolism in rat liver microsomes at 15 uM after 20 mins in presence of NADPH. The settings on record: read-out: Drug metabolism. The series is classed as ADME, Microsome. The method in brief:
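Rat liver microsomes (1 mg/mL protein) in PBS pH 7.4 with NADPH-regenerating system (1.3 mM NADP+, 3.3 mM glucose-6-phosphate, 0.4 U/mL G6PDH, 3.3 mM MgCl2). Compound at 15 μM, 37 °C for 0 and 20 min. HPLC on C18 (acetonitrile/water 25/75, 0.1% TFA). Peak-area response ratio to internal standard, normalised to t = 0.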
For orientation: Liver microsomes are a subcellular fraction often used to study metabolism.

Series [6] deals with Liver microsomes. The series can be described thus: Drug metabolism in rat liver microsomes assessed as sulfoxide metabolite formation at 15 uM incubated for 5 to 60 mins in presence of NADPH by HPLC analysis. It is filed as ADME, Microsome. The method in brief:
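Substrate (15 μM) incubated at 37 °C with rat liver microsomes plus NADPH-regenerating system for 0–60 min. Reaction stopped with acetonitrile, chilled at −78 °C, centrifuged. Supernatant run on isocratic HPLC (acetonitrile/water 25/75, 0.1% TFA). Sulfoxide identified against synthetic sulfoxide and sulfone standards (10 μM) by retention time.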

Series [7] deals with Liver microsomes. The series can be described thus: Drug metabolism in rat liver microsomes assessed as sulfoxide metabolite formation at 5 uM incubated for 10 to 60 mins in presence of NADPH by HPLC analysis LC/MS/MS analysis. The series is classed as ADME, Microsome. The method in brief:
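Duplicate incubations at 5 μM with or without rat liver microsomes, with and without NADPH, for 0, 10, 20, 40 and 60 min. Protein precipitated with acetonitrile containing internal standard. Supernatant analysed by LC/MS/MS (C18, acetonitrile-water gradient, ESI, MRM). Controls lacked microsomes or compound.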

Series [8] can be described thus: Aqueous solubility of the compound in PBS after 16 hrs. The series is classed as physicochemical.
A short description of series [9]: Half life in mouse microsomes at 5 uM incubated for 1 hr at 37 degC in presence of NADPH. The series is classed as ADME, Microsome.
A short description of series [10]: Efflux ratio of permeability from basolateral to apical side over apical to basolateral side in human Caco2 cells. The series is classed as ADME, cell-based. The settings on record: Caco-2. In general terms: Passage across Caco-2 layers is used to estimate intestinal permeability.
In series [11] the test system is Caco-2. The series can be described thus: (§1) Apparent permeability from basolateral to apical side in human Caco2 cells. It is filed as ADME, cell-based.
Series [12] in a line: Aqueous solubility of the compound in PBS after 45 mins. It is filed as physicochemical.
Series [13] has as its system Caco-2. The series can be described thus: (§2) Apparent permeability from apical to basolateral side in human Caco2 cells. The series is classed as ADME, cell-based.
Series [14] is described as follows: Half life in human microsomes at 5 uM incubated for 1 hr at 37 degC in presence of NADPH. The series is classed as ADME, Microsome.
A short description of series [15]: Intrinsic clearance in human microsomes at 5 uM incubated for 1 hr at 37 degC in presence of NADPH. It is filed as ADME, Microsome.
Series [16] is described as follows: as §1. The series is classed as ADME, cell-based. As to conditions: Caco-2.
Series [17] is described as follows: Intrinsic clearance in mouse microsomes at 5 uM incubated for 1 hr at 37 degC in presence of NADPH. It is filed as ADME, Microsome.
A short description of series [18]: as §2. The series is classed as ADME, cell-based. The settings on record: Caco-2.
The nature of series [19]: Intrinsic clearance in human microsomes at 5 uM incubated for 1 hr at 37 degC in absence of NADPH. It is filed as ADME, Microsome.

Values after ≈ are worked out from the molar mass of the structure shown. Active and inactive are the calls of the source.

Sequence of Superoxide dismutase [Cu-Zn] (Homo sapiens), P00441 [G94A] (P00441 whole entry G94A, the tested form may be a part): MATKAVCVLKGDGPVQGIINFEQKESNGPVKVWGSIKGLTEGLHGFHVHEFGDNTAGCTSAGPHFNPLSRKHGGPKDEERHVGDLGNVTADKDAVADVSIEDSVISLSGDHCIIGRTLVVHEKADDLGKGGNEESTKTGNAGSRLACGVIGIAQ

Turning to `CC(C)(C)c1cccc(OCc2cc(=O)[nH][nH]2)c1`, the Activity in series [1] is 100%.

In the case of `O=c1cc(COc2cc(F)cc(F)c2)[nH][nH]1`, the Activity in series [1] came out at 100%.

As for `CCc1cccc(OCc2cc(=O)[nH][nH]2)c1`, the Activity in [1] turned out to be 100%.

Consider `Cc1cc(S(=O)(=O)Cc2cc(=O)[nH][nH]2)c(C)cc1Cl`, for which the Activity in series [1] stood at 100%.

With `O=c1cc(COc2cc(Br)cc(Br)c2)[nH][nH]1`, the Activity in [1] is 100%.

Consider `CCc1ccc(OCc2cc(=O)[nH][nH]2)cc1`, for which the Activity in series [1] was determined as 100%.

On to `O=c1cc(CSc2c(Cl)cccc2Cl)[nH][nH]1`, for which the Activity in [1] is 100%. Moreover, in series [2], the result was Active.

Consider `O=c1cc(C[S+]([O-])c2ccc(Cl)cc2)[nH][nH]1` (stereo not drawn), for which the Activity in [1] is 35%.

As for `Nc1nc2ccc(OC(F)(F)F)cc2s1` [RILUZOLE], the Activity in [3] stood at 11%; in series [4] it was 7.5%.

For the molecule `O=c1cc(CSc2cc(Cl)cc(Cl)c2)[nH][nH]1`, the Activity in series [1] turned out to be 100%.

For the molecule `Cc1cc(-c2ccccc2)nnc1NCCN1CCOCC1` [MINAPRINE], the metabolised at 20 min, 15 µM in series [5] came to 41%.

Regarding `O=c1cc(CS(=O)(=O)c2ccc(Cl)cc2)[nH][nH]1`, the Activity in [1] was 100%.

As to `O=c1cc(CSc2ccc(Cl)cc2)[nH][nH]1`, the Drug metabolism result in [6] and in series [7] was “Active” throughout. Moreover, the Activity in [1] was found to be 100%. Moreover, the metabolised at 20 min, 15 µM in series [5] was 88%.

In the case of `O=c1cc(COc2cc(-c3ccccc3)cc(-c3ccccc3)c2)[nH][nH]1`, the Activity in series [1] is 100%.

Take `O=c1cc(COc2cccc(-c3ccccc3)c2)[nH][nH]1`: the Activity in series [1] came to 100%.

`O=c1cc(COc2ccc(Cl)cc2)[nH][nH]1`: the solubility in series [8] (buffer, 16 h) was 250 µM (≈ 56.2 µg/mL); in series [12] (buffer, 0.75 h), 250 µM (≈ 56.2 µg/mL). The t1/2 is recorded as 143 min in series [9] (1 h, 5 µM) and 139 min in series [14] (1 h, 5 µM). Further, in [1], the Activity is 100%. In addition, in series [10], the efflux ratio was 0.6. For the same molecule, the Papp in [11] was found to be 28 ×10⁻⁶ cm/s; in [13] it was 43 ×10⁻⁶ cm/s.

For the molecule `O=c1cc(COc2cccc(Br)c2)[nH][nH]1`, the Activity in series [1] stood at 100%.

On to `Cc1cc([S+]([O-])Cc2cc(=O)[nH][nH]2)c(C)cc1Cl` (stereo not drawn), for which the Activity in series [1] stood at 100%.

Take `O=c1cc(CS(=O)(=O)c2cc(Cl)cc(Cl)c2)[nH][nH]1`: the solubility at 16 h in series [8] (PBS) is ≥ 500 µM. In addition, the half-life at 5 µM in [9] and in [14] was > 60 min throughout. The Activity in [1] turned out to be 100%. For the same molecule, the efflux ratio in series [10] came out at 0.2. The CLint scaled at 5 µM in series [15] came to 4.5 mL/min/kg; in series [17], 15.3 mL/min/kg; in [19] it was 1.3 mL/min/kg. In addition, the Papp B→A in series [16] was 4.4 ×10⁻⁶ cm/s. Further, the solubility at 0.75 h in [12] (PBS) is ≥ 500 µM. In addition, in [18], the Papp A→B was 27 ×10⁻⁶ cm/s. Also, the result in series [2] was Active.

For the molecule `O=c1cc(COc2cc(C(F)(F)F)cc(C(F)(F)F)c2)[nH][nH]1`, the Activity in series [1] was 100%.

The term solubility denotes how much of the substance goes into solution per volume. A higher solubility goes with a readily soluble substance. By efflux ratio is commonly meant a quotient of directional permeabilities that is used to spot active efflux. A word on the Papp: it is a coefficient for how fast a substance crosses the barrier. Broadly, the half-life is the time needed for the level to fall by half in the phase considered. Broadly, the CLint scaled is a measure of how fast metabolising enzymes remove a compound, apart from limits set by blood flow. What is called Papp B→A is the apparent permeability from the basolateral to the apical side of a cell layer. As usually defined, the Papp A→B is how fast a substance crosses the layer from the apical side.
